# Results pooled from the literature.
# Target: D(2) dopamine receptor (DRD2, Homo sapiens, UniProt P14416)
# Concentration: 10 µM
Compound,effect on,mode,technique,inhibition [%]
NS(=O)(=O)c1cc(NC(=O)Cc2ccccc2)ccc1Oc1cccc(Cl)c1,ligand displacement,,,-7.81
Cc1ncccc1OC[C@H]1CN(CCN2CCc3ccccc32)CCO1,ligand displacement,,radioligand,26.5
COc1ccccc1N1CCN(CCCCN2C(=O)C3CCCCN3C2=O)CC1 (centres unmarked),enzyme activity,inhibitor,,72.6
CCC(F)(F)c1cc(N2CCC(S(C)(=O)=O)CC2)nc2sc(C(N)=O)c(N)c12,ligand displacement,,,69.8
c1cncc(OC[C@H]2CN(CCN3CCc4ccccc43)CCO2)c1,ligand displacement,,radioligand,36.3
C[C@H](NC(=O)Nc1cc2[nH]ncc2c(CO)n1)c1ccccn1,cell-free assay,,,17.7
COc1cccc(OC[C@@H]2CN(CC(=O)N3CCc4ccccc43)CCO2)c1,ligand displacement,,radioligand,9.5
COc1ccc(S(N)(=O)=O)cc1C(=O)NCCCN1CCN(c2ccccc2C)CC1,enzyme activity,inhibitor,,45.1
Cc1noc([C@H]2C[C@@H](c3ccc(C(F)(F)F)cc3)CN(C(=O)N3CCS(=O)(=O)C3)C2)n1,ligand displacement,,,-0.15
COc1cc(C(C)=O)ccc1OCC(O)CN1CCN(c2cc(Cl)ccc2C)CC1 (centres unmarked),enzyme activity,inhibitor,,33
CCCNc1nc2ccccc2n1Cc1ccc(Cl)cc1,ligand displacement,,,1.09
Cc1ccccc1OCC(O)CN1CCN(CC(O)COc2ccccc2C)CC1 (centres unmarked),enzyme activity,inhibitor,,19.5
O=C(c1ccc(F)cc1)N1CC(COc2ccc(Br)cc2)(C(=O)O)C1,cell-free assay,,,-29.4
c1ccc(OC[C@@H]2CN(CCN3CCc4ccccc43)CCO2)cc1,ligand displacement,,radioligand,92.8
Cc1ccccc1N1CCN(CCCCN2C(=O)C3CCCN3C2=O)CC1 (centres unmarked),enzyme activity,inhibitor,,42.3
CN(C)c1ncnc(-c2ccc3nc(Nc4cc(CN5CCN(C(=O)CC(F)(F)F)CC5)ccn4)[nH]c3c2)c1Cl,ligand displacement,,,10.6
Clc1cccc(OC[C@H]2CN(CCN3CCc4ccccc43)CCO2)c1,ligand displacement,,radioligand,63.1
O=c1oc2cc(OCC(O)CN3CCN(c4ccc(F)cc4)CC3)ccc2c2c1CCC2 (centres unmarked),enzyme activity,inhibitor,,40.8
O=C(CN1CCO[C@H](COc2cccc(Cl)c2)C1)N1CCc2ccccc21,ligand displacement,,radioligand,15.1
CCN(CC)c1ccc(C2Nc3ccc(C(=O)c4ccccc4)cc3NC3=C2C(=O)CC(C)(C)C3)cc1 (centres unmarked),ligand displacement,,radioligand,99
